Laboratory results from ChEMBL document CHEMBL3739264, “Synthesis and bio-evaluation of novel quinolino-stilbene derivatives as potential anticancer agents” (Bioorg Med Chem, 2015).
Activity calls are given as the source filed them. No cut-off for these calls is given here.

Assays:
[1] = test system: HeLa; test: Cell cycle arrest in human HeLa cells assessed as accumulation at G0-G1 phase at 6 uM after 24 hrs by flow cytometry analysis relative to control; type: functional
Method in brief: (§1)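 About 1 × 10^6 cells per plate seeded overnight, then treated with compound and harvested at set times. Cells fixed in 75% ethanol at -20°C for 12-24 h and stained 1 h with 100 µg/ml PI, 100 µg/ml RNase A and 0.3% NP-40 in PBS. DNA content measured by flow cytometry; phase fractions compared with sham-treated cells.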

[2] = test system: HeLa; test: Induction of apoptosis in human HeLa cells assessed as increase of PARP cleavage at 6 uM after 48 hrs by Western blot analysis; type: functional, cell-based
Method in brief: (§2)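 HeLa cells were sham-treated or given 6 µM and collected at set times. Lysed on ice in Tris pH 7.4/NaCl/EDTA/1% Triton X-100 with PMSF and protease inhibitors. 30-40 µg protein run on 8 or 10% gels, blotted to PVDF, probed overnight at 4°C and detected by ECL. Band levels normalized to GAPDH.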

[3] = test system: HeLa; test: Induction of apoptosis in human HeLa cells assessed as popcorn like morphology at 6 uM after 48 hrs by time lapse microscopy analysis; type: functional, cell-based
Method in brief: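 Treated HeLa cells were followed by time-lapse microscopy, with images taken at set time points.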

[4] = test system: HeLa; test: Increase of histone 3 phosphorylation at Ser10 level in human HeLa cells at 6 uM after 48 hrs by Western blot analysis; type: functional, cell-based; method in brief: as §2
[5] = test system: HeLa; test: Cell cycle arrest in human HeLa cells assessed as accumulation at G0-G1 phase at 6 uM after 12 hrs by flow cytometry analysis relative to control; type: functional; method in brief: as §1
[6] = Cell cycle arrest in human MCF10A cells assessed as accumulation at G0-G1 phase at 6 uM after 72 hrs by flow cytometry analysis relative to control; type: functional, cell-based; conditions: MCF-10A; method in brief: as §1
[7] = test system: MDA-MB-231; test: Cell cycle arrest in human MDA-MB-231 cells assessed as accumulation at sub-G1 phase at 6 uM after 24 hrs by flow cytometry analysis relative to control; type: functional
Method in brief: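 Cells seeded overnight at about 1 × 10^6 per plate, treated next morning, and harvested at set times. Fixed in 75% ethanol at -20°C for 12-24 h, then stained 1 h in PBS with 0.3% NP-40, 100 µg/ml RNase A and 100 µg/ml propidium iodide. Phase distribution read from DNA content by flow cytometry against sham-treated cells.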

[8] = test system: HeLa; test: Cell cycle arrest in human HeLa cells assessed as accumulation at S phase at 6 uM after 12 hrs by flow cytometry analysis relative to control; type: functional; method in brief: as §1

## FC(F)(F)c1cccc(/C=C\c2cc3ccccc3nc2Cl)c1
[1]
  Activity: 16.2%
[2]
  Activity: Active
[3]
  Activity: Active
[4]
  Activity: Active
[5]
  Activity: 8%
[6]
  Activity: 70.6%
[7]
  Activity: 12.8%
[8]
  Activity: 8.9%
